In the library only some 3.5% were active in any assay of this set; here they are far more common.
MrgX1 PAM – allosterically activates human MrgX1 receptor signaling | Q96LB2 | MrgX1-HEK293, Fluo-4 calcium flux, FDSS; stronger effect = higher value | B-score at 10 µM | 310,000 tested, 0.63% active;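 active = plate-corrected calcium response at least 3 library SD above typical, normal starting fluorescence, not activating the receptor alone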;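 also: compound read alongside a low EC10 to EC30 dose of BAM8-22 agonist; peak minus trough fluorescence over baseline measured at the second addition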
Target sequence (Q96LB2 whole entry, looked up): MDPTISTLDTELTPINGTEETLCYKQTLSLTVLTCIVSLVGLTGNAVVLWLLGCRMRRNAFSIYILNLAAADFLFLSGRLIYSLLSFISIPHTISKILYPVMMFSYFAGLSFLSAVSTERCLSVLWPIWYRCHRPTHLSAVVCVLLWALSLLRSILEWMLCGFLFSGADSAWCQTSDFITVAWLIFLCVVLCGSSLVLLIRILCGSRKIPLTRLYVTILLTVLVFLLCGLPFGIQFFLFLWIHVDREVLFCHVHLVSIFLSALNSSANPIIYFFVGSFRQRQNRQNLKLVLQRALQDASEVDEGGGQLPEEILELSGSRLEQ
MrgX1 antagonist – blocks BAM8-22 activation of human MrgX1 receptor | MRGX1-HEK293 calcium flux, Fluo-4, BAM8-22 antagonism; stronger effect = lower value | B-score at 10 µM | 310,000 tested, 1.3% active | AID 588676;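 active = calcium-response B-score plate-corrected more than 3 library SD below zero, starting fluorescence within 5 deviations, no agonist response on first addition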;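 also: peak minus trough fluorescence over baseline after final BAM8-22 challenge near maximal dose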
RGS4 inh – inhibitors of human RGS4; 310,000 tested, 0.45% active; P49798; B-score at 10 µM; HEK293 M3R/RGS4 inducible, Fluo-4 calcium flux; stronger effect = higher value; triggered by carbachol at its EC20; AID 463165;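 active = B-score, a plate-corrected calcium signal, over three deviations above library mean, with baseline fluorescence within five deviations of library mean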;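 also: RGS4 expression induced by doxycycline in cells with stable M3 receptor; B-score is computed from the integrated fluorescence ratio over baseline after carbachol; higher B-score means a larger calcium signal and so more RGS4 inhibition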
Target sequence (P49798 whole entry, looked up): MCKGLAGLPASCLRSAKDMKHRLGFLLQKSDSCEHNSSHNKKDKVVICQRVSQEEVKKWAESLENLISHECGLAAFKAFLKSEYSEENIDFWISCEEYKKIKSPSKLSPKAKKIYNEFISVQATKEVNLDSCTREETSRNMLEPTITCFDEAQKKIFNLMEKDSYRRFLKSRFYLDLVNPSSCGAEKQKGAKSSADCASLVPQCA
MrgX1 agonist – human MrgX1 receptor agonism, primary screen; MrgX1-HEK293 cells, Fluo-4 calcium fluorescence, agonist mode; stronger effect = higher value; B-score at 10 µM; 310,000 tested, 0.44% active; AID 588627;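 active = calcium response B-score plate-corrected fluorescence ratio at least 3 library SD, with starting fluorescence B-score inside 5 SD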
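Assay system: MrgX1-expressing HEK293 cells / Amount: fifteen thousand cells per well / Doses: test compound in the initial addition of three / Timing: cells plated overnight, dye loaded 0.5 h 37 °C, 0.5 h room temperature / Technique: kinetic calcium dye fluorescence, Fluo-4 NW / Control set: positive and negative controls per plate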
RGS4 pot – RGS4 potentiation or activation; HEK293 M3R/inducible RGS4, carbachol calcium flux Fluo4; stronger effect = lower value; B-score at 10 µM; 310,000 tested, 0.92% active;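 active = B-score of the integrated calcium signal more than 4 SD below the library mean, with starting fluorescence not abnormally high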;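 also: negative B-score means reduced calcium response which marks RGS4 activation or potentiation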
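System: HEK293 FlpIn-TREx cells, stable M3R, doxycycline-inducible RGS4. Timing: overnight RGS4 induction, 30 min dye load 37 °C, 20 min compound RT. Also added: carbachol, ECmax concentration. Measured by: Fluo4 fluorescence kinetic imaging of calcium. Evaluation: integrated calcium ratio converted to B score.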
MrgX1 ant reconf – human MrgX1 receptor antagonism, re-confirmation screen | remaining BAM8-22 calcium response % of control (stronger effect = lower value), % at 10 µM | shares compounds with MrgX1 antagonist | 2,300 tested, 19% active | MrgX1-HEK293, BAM8-22 calcium flux, Fluo-4; stronger effect = lower value | AID 602420;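 active = remaining agonist calcium response no higher than 100% minus 3 SD of agonist-only control wells, with starting fluorescence near control levels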;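 also: agonist BAM8-22 given at a near maximal EC90 to ECmax level; peak minus minimum fluorescence divided by baseline after agonist addition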
HEK293 Ca flux – activity in parental HEK293 cells lacking MrgX1; shares compounds with MrgX1 antagonist; Fluo-4 calcium fluorescence, FDSS; fluorescence ratio F(max-min)/F0 at 10 µM; 4,000 tested, 2% active; AID 624111;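 active = duplicate-averaged calcium fluorescence ratio at least three times the standard deviation of buffer wells, a nonspecific response in parental cells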
HEK293 Ca counter – MrgX1 allosteric activator counter-screen hit in parental HEK293 cells | shares compounds with MrgX1 antagonist | parental HEK293 calcium flux, Fluo-4 fluorescence ratio; stronger effect = higher value | fluorescence ratio F(max-min)/F0 at 10 µM | 4,000 tested, 0.4% active;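 active = calcium fluorescence ratio, averaged over duplicates, at least 3 SD of the buffer-well ratio, meaning a nonspecific response in receptor-free cells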;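 also: untransfected parental HEK293 lacking MrgX1 used as counterscreen for MrgX1 allosteric activators; fluorescence change taken during the second addition on a kinetic imager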
HEK293 Ca cntr2 – counter-screen for MrgX1 activators: effect in parental HEK293 cells. Fluo-4 calcium fluorescence (FDSS); stronger effect = higher value. shares compounds with MrgX1 antagonist. fluorescence ratio F(max-min)/F0 at 10 µM. 4,000 tested, 8.7% active. AID 624115;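 active = calcium fluorescence ratio at least three times the spread of buffer wells, meaning a non-specific response in parental cells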
Of the large screens only hits and unclear results are named; the others gave an inactive call (follow-up assays come after a bar, where shown).

O=C(N/N=C/c1ccccc1Cl)c1ccncc1	none
CCC(C)(C(=O)NC1CCCC1)N(C(=O)c1ccccn1)c1ccccc1 (stereo not given)	MrgX1 antagonist -8 | MrgX1 ant reconf inactive | HEK293 Ca flux inactive | HEK293 Ca counter inactive | HEK293 Ca cntr2 inactive
COc1ccc(CCNc2nc(N3CCOCC3)nc(N3CCOCC3)n2)cc1OC	MrgX1 antagonist -5.9 | MrgX1 ant reconf inactive | HEK293 Ca flux inactive | HEK293 Ca counter inactive | HEK293 Ca cntr2 inactive
CCn1c(SCC(=O)NC2CCCCC2)nnc1C(C)NC(=O)c1ccccc1F (stereo not given)	none
CC(C)OC(=O)CSc1nc(-c2ccc(F)cc2)nc2ccc(F)cc12	MrgX1 antagonist -10 | MrgX1 ant reconf inactive | HEK293 Ca flux inactive | HEK293 Ca counter inactive | HEK293 Ca cntr2 inactive
COC(OC)c1ccnc(-c2ccc(OC(C)=O)cc2)n1	none
CC(C)(C)N1CC(C(=O)Nc2ccc(S(=O)(=O)N3CCCCC3)cc2)CC1=O (stereo not given)	none
O=C(CCS(=O)(=O)c1ccc(Br)cc1)N1CCN(c2ccccc2F)CC1	MrgX1 antagonist -5.4 (no result: RGS4 inh, RGS4 pot) | MrgX1 ant reconf inactive | HEK293 Ca flux inactive | HEK293 Ca counter inactive | HEK293 Ca cntr2 inactive
Cc1c(C)c2c(OCC(=O)Nc3ccc(CCO)cc3)cc3c(c2oc1=O)CCC(C)(C)O3	MrgX1 antagonist -6.19 | MrgX1 ant reconf inactive | HEK293 Ca flux inactive | HEK293 Ca counter inactive | HEK293 Ca cntr2 inactive
Nc1nonc1-c1noc(CCCN2C(=O)c3ccccc3C2=O)n1	MrgX1 antagonist -6.6 | MrgX1 ant reconf inactive | HEK293 Ca flux inactive | HEK293 Ca counter inactive | HEK293 Ca cntr2 inactive
COc1ccc(NS(=O)(=O)c2ccc(C(=O)N3CCN(Cc4ccccc4)CC3)cc2)cc1	MrgX1 antagonist -5.9 | MrgX1 ant reconf inactive | HEK293 Ca flux inactive | HEK293 Ca counter inactive | HEK293 Ca cntr2 inactive
O=C(CSc1nc(-c2ccc(F)cc2)cs1)N1CCOCC1	MrgX1 antagonist -9.2 | MrgX1 ant reconf inactive | HEK293 Ca flux inactive | HEK293 Ca counter inactive | HEK293 Ca cntr2 inactive
CCOc1ccccc1CNC(=O)C1CCCN(c2nnc(C)c3c(C)n(-c4ccccc4)nc23)C1 (stereo not given)	none
CN1CCN(c2ccc(NC(=O)CSc3nnnn3-c3ccccc3Cl)cc2)CC1	none
O=C(OCn1nnc2ccccc2c1=O)C1CCCCC1	MrgX1 antagonist -10.3 | MrgX1 ant reconf inactive | HEK293 Ca flux inactive | HEK293 Ca counter inactive | HEK293 Ca cntr2 inactive
CC(=O)NCCc1c[nH]c2ccc(O)cc12	MrgX1 antagonist -5.08 | MrgX1 ant reconf inactive | HEK293 Ca flux inactive | HEK293 Ca counter inactive | HEK293 Ca cntr2 inactive
CCCCc1n[nH]c(=S)n1Cc1ccc(Cl)cc1	MrgX1 antagonist -5.69 | MrgX1 ant reconf inactive | HEK293 Ca flux inactive | HEK293 Ca counter inactive | HEK293 Ca cntr2 inactive
O=C1N(c2cccc(Cl)c2)C(c2ccc(Cl)cc2)N2CCCN12 (stereo not given)	none
O=C(O)CCC(=O)NCC1OCCc2ccccc21 (stereo not given)	MrgX1 antagonist -8.6 | MrgX1 ant reconf inactive | HEK293 Ca flux inactive | HEK293 Ca counter inactive | HEK293 Ca cntr2 inactive
CCOc1ccccc1N1CCN(C(=O)c2cc(-c3cccnc3)nc3c(Cl)cccc23)CC1	MrgX1 antagonist -5.8 | MrgX1 ant reconf inactive | HEK293 Ca flux 0.42 | HEK293 Ca counter inactive | HEK293 Ca cntr2 inactive
Cc1ccc2[nH]c3c(N4CCCCCC4)ncnc3c2c1	none (no result: MrgX1 PAM, MrgX1 antagonist, MrgX1 agonist)
CCC(Sc1ncccc1C(=O)O)C(=O)N1CCCC1 (stereo not given)	none
CCC(C)c1ccccc1NC(=O)c1cc(C)no1 (stereo not given)	none
O=C(CCN1C(=O)/C(=C\c2cccc(Br)c2)SC1=S)N1CCOCC1	none
COc1ccc(CCN2C(=O)c3[nH]nc(-c4ccccc4O)c3C2c2cccc(Cl)c2)cc1 (stereo not given)	none
O=C(NCC1CCCN1S(=O)(=O)c1cccs1)c1cccc(Cl)c1 (stereo not given)	none
CCC(Sc1ncccc1C(=O)O)C(=O)N1CCOCC1 (stereo not given)	MrgX1 antagonist -6.8 | MrgX1 ant reconf 80% | HEK293 Ca flux inactive | HEK293 Ca counter inactive | HEK293 Ca cntr2 inactive
CCC(C)NCCOc1cccc(Br)c1 (stereo not given)	MrgX1 antagonist -4.97 | MrgX1 ant reconf inactive | HEK293 Ca flux inactive | HEK293 Ca counter inactive | HEK293 Ca cntr2 inactive
CCCOC(=O)c1ccc(NC(=O)CC(C)(C)C)cc1	MrgX1 antagonist -4.53 | MrgX1 ant reconf inactive | HEK293 Ca flux inactive | HEK293 Ca counter inactive | HEK293 Ca cntr2 inactive
CC1(C)CC(=O)C(C=Nc2cc(C(=O)c3ccccc3)ccc2N)=C(O)C1	MrgX1 antagonist -6.8 | MrgX1 ant reconf 73% | HEK293 Ca flux inactive | HEK293 Ca counter inactive | HEK293 Ca cntr2 inactive
Cc1ccccc1NC(=O)C(C)OC(=O)c1ccccc1C(=O)N(C)c1ccccc1 (stereo not given)	MrgX1 antagonist -5.7 | MrgX1 ant reconf inactive | HEK293 Ca flux inactive | HEK293 Ca counter inactive | HEK293 Ca cntr2 inactive
CCC(=O)Nc1nc(-c2ccc3c(c2)CC(C)N3S(C)(=O)=O)cs1 (stereo not given)	none
CO/N=C/C1CCN(c2ncc(C(F)(F)F)cc2Cl)C1=O (stereo not given)	none
Cc1nc2c(-c3ccc(Cl)cc3)cnn2c2c1CCC2	MrgX1 antagonist -5.14 | MrgX1 ant reconf inactive | HEK293 Ca flux inactive | HEK293 Ca counter inactive | HEK293 Ca cntr2 inactive
O=[N+]([O-])c1c(Nc2ccc(O)cc2)cc(Cl)c2nonc12	MrgX1 antagonist -15 | MrgX1 ant reconf 16% | HEK293 Ca flux inactive | HEK293 Ca counter inactive | HEK293 Ca cntr2 inactive
COc1cc2cc(C(=O)Nc3ccc4c(c3)OCCO4)[nH]c2cc1OC	none
CN(/N=C/c1ccc(-c2ccc([N+](=O)[O-])cc2)o1)c1ccccc1	MrgX1 antagonist -11 | MrgX1 ant reconf inactive | HEK293 Ca flux inactive | HEK293 Ca counter inactive | HEK293 Ca cntr2 inactive
COc1ccc(/C=C/C(=O)c2cc(Cl)ccc2O)c(OC)c1	none
Cc1ccc(C(=O)NCCNC(=O)COc2ccccc2Cl)cn1	none
Cc1ccn(-c2ccc(NC(=O)c3cccs3)cc2)n1	none
CCOC(=O)CC1C(=O)NCCN1S(=O)(=O)c1ccc(NC(C)=O)cc1 (stereo not given)	MrgX1 antagonist -6.5 | MrgX1 ant reconf inactive | HEK293 Ca flux inactive | HEK293 Ca counter inactive | HEK293 Ca cntr2 inactive
O=c1c(Cc2ccc(Cl)cc2Cl)c(O)ccn1CCCN1CCOCC1	none
CCCn1c(CCc2ccccc2)n[nH]c1=S	MrgX1 antagonist -7.46 | MrgX1 ant reconf inactive | HEK293 Ca flux inactive | HEK293 Ca counter inactive | HEK293 Ca cntr2 inactive

Screening results from PubChem.
